# Screens (PubChem)
# TLR4 MyD88 comp = inhibitors of TLR4-MyD88 association in cells, primary screen, cell-based, HeLa CL3-4, BLA complementation, FRET ratio | Toll-like receptor 4 (Homo sapiens) + Myeloid differentiation primary response protein … | HeLa CL3-4 TLR4/MyD88 BLA complementation | inhibition, % at 8.4 µM | 0.18% of 200,000 active; in the data active means inhibition above about 25%;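 further: 0% = vehicle and 100% = reference inhibitor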
# Hsp70 activator = Hsp70 transcriptional activators, primary screen, cell-based, HeLa, Hsp70 promoter luciferase, luminescence, 10 µM; HeLa Hsp70 promoter luciferase reporter; scaled: vehicle 0, proteasome-inhibitor control 100%; activation, % at 10 µM; 0.04% of 200,000 active;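 active means activation above the mean across all tested compounds plus 3 SD, cutoff set per campaign, cut at about 5.5% in these data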;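 further: 100% = MG132 at 30 µM as the positive control and 0% = DMSO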
# MT stabilizer = microtubule stabilizers in HeLa cells, primary screen, imaging, high-content imaging. HeLa tubulin immunostaining HCS, 24 h; share of cells brighter than vehicle mean+2SD. AID 2205, 2009. 0.83% of 200,000 active. % tubulin-high responders, % at 10 µM;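 active means plate Z-score above 3 for both tubulin-high and condensed-nucleus cell shares, with cell loss under 80%, at 10 µM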;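 further: anti alpha tubulin signal scored within the nucleus-defined area of each cell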
# NOD2-RIPK2 inh = NOD2-RIPK2 binding disruptors in cells, primary screen, fluorescence, CHO cells, BLA complementation; Receptor-interacting serine/threonine-protein kinase 2 (Homo sapiens), O43353; CCF4 ratio; inhibition, % at 4.98 µM; 0.38% of 360,000 active; in the data active means inhibition above about 21%;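 further: 0% = vehicle only and 100% = reference blocker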
# bCat nuc transl = modulators of beta-catenin nuclear translocation, primary screen, imaging, HeLa cells, immunofluorescence, high-content; nuclear translocation activity, % at 5 µM; 0.3% of 190,000 active; AID 1665, 2009;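 active means nuclear translocation activity above 50% at 5 µM, with a well cell count of 50 or more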;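 further: per-cell ratio of nuclear to cytoplasmic median beta-catenin stain intensity; plate controls were DMSO negative control for no effect and GSK-3 inhibitor IX positive control for full effect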
#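 System: Human HeLa cells, endogenous beta-catenin | Compound dosing: 5 µM primary, 0.02–20 µM confirmation | Timing: 24 h compound exposure at 37°C, 5% CO2 | Measured by: Fluorescence imaging of beta-catenin antibody stain plus DAPI | Read-out basis: % activation of per-cell nuclear versus cytoplasmic median beta-catenin signal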
# TLR9-MyD88 inh = inhibitors of TLR9-MyD88 association in cells, primary screen, cell-based, CHO, BLA complementation, fluorescence. AID 504734, 2011. inhibition, % at 4.98 µM. CCF4 FRET ratio. 0.21% of 340,000 active;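 active means inhibition above the mean over all tested compounds plus 3 SD, cut at about 21% in these data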;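 further: 0% = DMSO only wells and 100% = clavulanate BLA inhibitor control wells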
# TLR9-MyD88 conf = TLR9-MyD88 association inhibitors, retest, confirmation, cell-based, CHO, BLA complementation, fluorescence, triplicate. shares compounds with TLR9-MyD88 inh. CCF4 FRET ratio. inhibition, % at 4.98 µM. 51% of 680 active. AID 540250, 2011;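 active means mean inhibition across three repeats above about 21% taken from the earlier screen, limit read from the data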;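 further: blue over green emission ratio reports constitutive TLR9 MyD88 association via BLA complementation; 0% = DMSO vehicle wells and 100% = clavulanate BLA inhibitor wells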
# BLA counter-1 = beta-lactamase reporter inhibitors in CHO cells, artefact control for TLR9-MyD88 binding inhibitor project, cell-based, fluorescence; AID 540251, 2011; 7% of 680 active; shares compounds with TLR9-MyD88 inh; CHO-BLA cells, CCF4 FRET ratio, BLA reporter; inhibition, % at 4.98 µM;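 active means mean inhibition above a 50% cutoff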;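 further: counterscreen of TLR9-MyD88 hits on CMV-driven BLA in CHO-K1 cells; 0% = DMSO alone and 100% = clavulanate blocking BLA; higher means less blue over green ratio so more BLA blockade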
# TLR9 CHO cytotox = CHO cell viability loss – luminescence, single concentration, cytotoxicity control for TLR9-MyD88 binding inhibitor project | AID 588336, 2011 | inhibition, % at 4.98 µM | shares compounds with TLR9-MyD88 inh | TLR9-MyD88 CHO cells cytotoxicity | 39% of 680 active; in the data active means inhibition above about 11%
# NOD2-RIPK2 conf = NOD2-RIPK2 binding disruptors, retest, confirmation, fluorescence, CHO cells, BLA complementation, triplicate. shares compounds with NOD2-RIPK2 inh. CCF4 FRET. inhibition, % at 4.98 µM. 70% of 1,200 active. AID 624370, 2012;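 active means mean inhibition across replicates above a set limit taken from the earlier primary screen, cut at about 21% in these data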;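 further: 0% = DMSO-only wells and the high end = clavulanate BLA-blocked wells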
# BLA counter-2 = hits BLA reporter in NOD2-RIPK2 inhibitor counterscreen | inhibition, % at 4.98 µM | CHO BLA reporter, CCF4 FRET ratio | 57% of 1,200 active | shares compounds with NOD2-RIPK2 inh;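 active means mean inhibition above the low-control mean inhibition plus three low-control SD, cut at about 11% in these data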;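 further: 0% = DMSO only wells and 100% = clavulanate high control wells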
# The depositor's hits bear a star; . = not tested or not shown. This is a sample that favours compounds with a hit; in the whole collection about 1% have one here.
SMILES,TLR4 MyD88 comp,Hsp70 activator,MT stabilizer,NOD2-RIPK2 inh,bCat nuc transl,TLR9-MyD88 inh,TLR9-MyD88 conf,BLA counter-1,TLR9 CHO cytotox,NOD2-RIPK2 conf,BLA counter-2
Cc1nnc(Sc2cc(NCCCO)c([N+](=O)[O-])c3nonc23)s1,15,0,3,41*,0,36*,64*,4,99*,60*,18*
Cc1cc(C=C2C(=O)c3ccccc3C2=O)c(C)n1-c1ccccc1,10,0,3,-3,1,0,.,.,.,.,.
N#CC(C#N)=C1C=CC=CN1/C(=C\c1ccco1)C(=O)c1ccccc1,-5,1,1,80*,-1,23*,29*,9,98*,93*,17*
CCN1CCN(Cc2c(O)ccc3c2O/C(=C\c2ccccc2)C3=O)CC1,8,0,2,27*,-1,21*,15,12,0,25*,28*
C/C=C/c1ccc2c(c1)O[C@H](CN(C)CC1CCOCC1)[C@@H](C)CN([C@H](C)CO)S2(=O)=O,.,.,.,-1,.,2,.,.,.,.,.
CCOC(=O)c1ccc(N2C(=O)c3n[nH]c(C)c3C2c2ccc(OC)cc2)cc1 (stereo unspecified),-14,0,3,8,-6,3,.,.,.,.,.
CC(C)(C)OC(=O)NCC(=O)Oc1cc2oc(=O)cc(-c3ccccc3)c2cc1Cl,21,0,5,36*,-2,47*,16,21,-1,43*,48*
CN(C)CCN(C(=O)C1=COCCO1)c1nc2ccc(F)cc2s1,.,.,.,-1,.,3,.,.,.,.,.
COc1ccc(/C=C/c2nc3ccccc3c(=O)o2)cc1,.,.,.,7,.,3,.,.,.,.,.
CC(C)NC(=O)C1(S(=O)(=O)c2ccccc2)CC=CC1,.,.,.,-16,.,3,.,.,.,.,.
Cc1ccc(NC(=O)c2nc(S(=O)(=O)Cc3ccccc3)ncc2Cl)cc1,.,.,.,92*,.,45*,45*,34,99*,90*,41*
O=[N+]([O-])CC(c1ccccc1)c1c[nH]c2ccccc12 (stereo unspecified),.,.,.,-2,.,.,.,.,.,.,.
CC(=NNC(=S)N1CCN(c2ccccn2)CC1)c1nccs1,.,.,.,24*,.,37*,28*,18,97*,42*,18*
COc1ccccc1OCCNc1ccc(S(=O)(=O)N2CCCC2)cn1,.,.,.,10,.,4,.,.,.,.,.
O=C(Nc1cccc2c1C(=O)NC2=O)c1ccc(S(=O)(=O)N2CCCC2)cc1,22,0,3,22*,-7,38*,9,13,4,34*,43*
CCCS(=O)(=O)NC(=O)C1(C)CCCN(C(=O)COc2ccccc2)C1 (stereo unspecified),.,.,.,-27,.,.,.,.,.,.,.
O=C1/C(=C/c2cccc(F)c2)Oc2cc(O)ccc21,.,.,.,32*,.,25*,10,15,2,44*,42*
O=C(Nc1ccc(OC(F)(F)F)cc1)c1[nH]ncc1[N+](=O)[O-],1,0,4,25*,1,25*,2,8,9,20,6
C/C(=N\NC(=O)COc1ccc([N+](=O)[O-])cc1)c1ccco1,.,.,.,4,.,9,.,.,.,.,.
O=c1c2ccccc2sn1-c1ccc(F)cc1,.,.,.,35*,.,32*,9,0,58*,37*,2
Cc1cccc(NC(=O)CC2C(=O)NC3CCCCC3N2C(=O)c2ccccc2Cl)c1 (stereo unspecified),.,.,.,-3,-1,0,.,.,.,.,.
COc1cc(Cl)c(S(=O)(=O)N2CCCC2)cc1Cl,10,0,2,-8,0,3,.,.,.,.,.
Cc1ccccc1-c1cnc(C(O)c2ccc(-c3ccccc3)cc2)[nH]1 (stereo unspecified),.,.,.,3,.,.,.,.,.,.,.
CCCCNC(=O)COC(=O)c1c2c(nc3ccccc13)/C(=C\c1cccs1)CC2,.,.,.,55*,.,45*,47*,56*,8,66*,76*
O=C(/C=N/O)Nc1ccc2sc3ccccc3c2c1,.,.,.,21*,0,34*,8,6,3,20,15*
SMILES,TLR4 MyD88 comp,Hsp70 activator,MT stabilizer,NOD2-RIPK2 inh,bCat nuc transl,TLR9-MyD88 inh,TLR9-MyD88 conf,BLA counter-1,TLR9 CHO cytotox,NOD2-RIPK2 conf,BLA counter-2
Cc1ccccc1CS(=O)(=O)c1ncc(Cl)c(C(=O)Nc2ccc(F)cc2)n1,.,.,.,94*,.,34*,34*,20,90*,83*,33*
O=C(NC1CC1)c1cccc2c1C(=O)c1ccc(N3CCC(Cc4ccccc4)CC3)cc1S2(=O)=O,.,.,.,34*,.,32*,21,25,2,45*,50*
CCCCN(C(=O)C1CC(=O)N(c2ccc(CC)cc2)C1)c1c(N)n(CCC)c(=O)[nH]c1=O (stereo unspecified),.,.,.,-12,.,-11,.,.,.,.,.
CCOC(=O)c1c(C)nc2sc(C(=O)Nc3ccc(C(C)=O)cc3)c(N)c2c1-c1ccc(OC)cc1,23,0,31,25*,15,22*,18,24,16*,49*,54*
Cc1csc(=O)n1CCC(=O)OCC(=O)NNC(=O)c1ccccc1,.,.,.,-14,.,-3,.,.,.,.,.
Cn1c(=O)c([N+](=O)[O-])c(Cl)c2ccccc21,9,0,.,86*,0,47*,62*,7,97*,93*,27*
Nc1cccc2c1C(=O)N(C(=O)c1ccc(Cl)c(S(=O)(=O)N3CCCCCC3)c1)C2=O,19,0,2,17,-1,28*,8,13,2,.,.
